# Screens as filed in PubChem.
# OXTR potentiate: human OXTR potentiation | activation, % at 3 µM | CHO-OTR cells, Fluo-8 calcium fluorescence, potentiator mode; 0% = oxytocin EC15, 100% = EC100 | P30559 | 0.061% of 320,000 active;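 active means activation above that plate's cutoff, the mean activation of tested compounds plus 3 SD, cut at about 6.6% in these data, passing the limit was not always enough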;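 further: 100% uses oxytocin at 75 nM as the full agonist control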
# Target sequence (P30559 whole entry, looked up): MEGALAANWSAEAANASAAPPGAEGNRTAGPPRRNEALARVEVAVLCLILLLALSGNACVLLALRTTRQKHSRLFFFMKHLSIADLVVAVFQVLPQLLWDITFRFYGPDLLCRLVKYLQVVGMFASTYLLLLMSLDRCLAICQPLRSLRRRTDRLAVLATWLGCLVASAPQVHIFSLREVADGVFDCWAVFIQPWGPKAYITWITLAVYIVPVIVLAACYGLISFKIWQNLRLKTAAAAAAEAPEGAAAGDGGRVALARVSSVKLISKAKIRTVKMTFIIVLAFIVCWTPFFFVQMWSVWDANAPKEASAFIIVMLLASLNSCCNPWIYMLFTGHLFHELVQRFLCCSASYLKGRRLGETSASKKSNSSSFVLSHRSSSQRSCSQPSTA
#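 Replication – single well per compound, singlicate · Assay system – CHO cell line stably expressing human OTR · Timing – 6 min pre-incubation, 100 s read · Measure – normalized max/min fluorescence ratio, % activation · Doses – 3.0 µM, one dose · Detection – Fluo-8 calcium dye fluorescence · Probe or stimulus – oxytocin near EC15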
# OXTR ag: human OXTR agonism | P30559 | CHO-OTR cells, Fluo-8 calcium fluorescence; normalized: DMSO 0%, oxytocin 100% | activation, % at 3 µM | 0.32% of 320,000 active;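 active means activation above the mean of all tested compounds plus 3 SD, cutoff set per screening run, cut at about 20% in these data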;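 further: peak over basal fluorescence ratio from a 100 s FLIPR kinetic read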
# V1aR counter: V1a receptor agonism, counter-screen for OXTR agonists | P37288 | CHO-V1R cells, Fluo-8 calcium fluorescence, agonist mode; 0% DMSO, 100% 3 nM vasopressin | activation, % at 3 µM | 0.25% of 320,000 active;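 active means activation above the mean activation of all tested compounds plus 3 SD, per screening run, cut at about 20% in these data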;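 further: signal is peak over basal fluorescence ratio across a 100 second FLIPR read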
# TAAR1 antag: antagonists of human TAAR1 | 1.5% of 360,000 active | CHO RD-HGA16 TAAR1, Fluo-8 calcium fluorescence, antagonist | Q96RJ0 | inhibition, % at 3 µM;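 active means inhibition above a per-plate cutoff, the mean inhibition of test compounds on that plate plus 3 SD, cut at about 49% in these data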;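 further: 0% = DMSO plus EC80 beta-PEA response and 100% = DMSO alone without agonist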
#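 Test system: RD-HGA16 CHO cells with stable hTAAR1 and Gα16 / Probe or stimulus: EC80 β-phenethylamine stimulus / Times: seeding 17-24 h prior, 75-min 37 °C, 30-min RT dye loading / Detection: Fluo-8 calcium-sensitive fluorescence / Read-out basis: % inhibition scaled between DMSO and EC80 PEA controls / Repeats: singlicate, one well per test compound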
# TAAR1 agonist: human TAAR1 agonism. Q96RJ0. CHO RD-HGA16 TAAR1, Fluo-8 calcium fluorescence; vehicle wells 0%, saturating PEA agonist 100%. activation, % at 3 µM. 0.99% of 360,000 active. AID 624467;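 active means activation above the mean activation of all test compounds in the run plus 3 SD, cut at about 38% in these data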
#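 test system = CHO RD-HGA16 cells carrying human TAAR1 plus Gα16 | schedule = 17-24 h seeding, 75 min 37 °C dye, 30 min RT | compound dosing = 3 µM single concentration | control set = DMSO and PEA EC100 | replicates = n 1 | signal = Fluo-8 fluorescence, 5 s baseline then 140 s kinetic read | measure = percent activation vs PEA EC100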
# TAAR1 nonsel count: nonselective antagonist in TAAR1 antagonist counter-screen | shares compounds with TAAR1 antag | counterscreen cell line, calcium fluorescence, antagonist mode | inhibition, % at 3 µM | 77% of 2,400 active; in the data active means inhibition above about 22%;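 further: CHO-Ga16 host cells stimulated with ATP at an EC80 level; 0% = agonist EC80 plus vehicle and 100% = vehicle without agonist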
# TAAR1 antag conf: human TAAR1 antagonism, confirmed; shares compounds with TAAR1 antag; TAAR1-expressing cells, fluorescence antagonist read-out; inhibition, % at 3 µM; AID 651785; 40% of 2,400 active; in the data active means inhibition above about 49%;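 further: CHO-Ga16 host cells challenged with agonist PEA near its EC80; 0% = agonist at EC80 plus vehicle and 100% = vehicle with no agonist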
# Ga16 nonsel ag: counter-screen for TAAR1 antagonists: nonselective Ga16 agonists; shares compounds with TAAR1 antag; 18% of 2,400 active; AID 651953; Ga16-expressing cells, calcium fluorescence, agonist counterscreen; activation, % at 3 µM; in the data active means activation above about 12%;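 further: 0% = vehicle wells and 100% = saturating stimulus response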
# TAAR1 ag counter: TAAR1 agonism, antagonist counter-screen. shares compounds with TAAR1 antag. hTAAR1 cell line, fluorescence activation, agonist mode. activation, % at 3 µM. 2% of 2,400 active. AID 651955; in the data active means activation above about 37%;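 further: CHO cells stably expressing TAAR1 with calcium dye readout; 0% = DMSO vehicle and 100% = full agonist response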
# Active calls of the source: *; · = no result shown. A selection: hits, their analogues and other compounds. The true share with any hit is near 2.3%.
SMILES,OXTR potentiate,OXTR ag,V1aR counter,TAAR1 antag,TAAR1 agonist,TAAR1 nonsel count,TAAR1 antag conf,Ga16 nonsel ag,TAAR1 ag counter
O=C(NCC(=O)N1CCN(S(=O)(=O)c2ccccc2F)CC1)c1ccc2c(c1)OCO2,-4,-1,0,-11,1,·,·,·,·
CC(C)(C)N(Cc1ccccc1)C(=O)COC(=O)c1ccccc1SCC(=O)N1CCCC1,-4,-1,1,61*,6,21,43,9,11
CCC(C)Nc1nnnc2c1sc1nc3c(cc12)COC(C)(C)C3 (centres undefined),-5,-1,-1,-8,3,·,·,·,·
CSc1cccc(NC(=O)CCn2c(=O)c3cccn3c3cccnc32)c1,-12,1,4,57*,23,25*,48,9,17
COCCn1ccc2c(OCC(=O)Nc3ccccc3OC)cccc2c1=O,-11,-2,0,58*,8,27*,41,8,5
COc1ccccc1NC(=O)CSc1nccn1Cc1ccccc1,0,0,3,-27,-1,·,·,·,·
CCOc1ccc(/C=C/C(O)=C2/C(=O)N(C)C3(C)CC2c2ccccc2O3)cc1OC (centres undefined),1,-1,-1,15,2,·,·,·,·
CCC(OC(=O)C(CC(C)C)NC(=O)c1ccccc1)C(=O)Nc1nnc(C)s1 (centres undefined),-8,-2,-1,40,3,·,·,·,·
O=C1[C@@H]2Cc3c([nH]c4ccccc34)C(c3ccccc3)N2C(=O)CN1CCO (some centres undefined),2,0,0,-4,10,·,·,·,·
COc1ccc(-n2nc(C(=O)NCC(=O)Nc3cccc(Cl)c3)c3ccccc3c2=O)cc1OC,-11,0,1,55*,20,25*,48,10,11
CCn1c(SCC(=O)Nc2ccccc2N2CCCCC2)nc2c1c(=O)n(C)c(=O)n2C,-3,2,0,55*,13,27*,47,10,10
CCOc1ccc2ncc(S(=O)(=O)c3ccc(C)cc3)c(N3CCC4(CC3)OCCO4)c2c1,-3,-2,-1,63*,8,20,46,4,0
CCN(CC(=O)NCC1CCCO1)S(=O)(=O)c1ccc(Cl)cc1 (centres undefined),-5,0,1,-7,1,·,·,·,·
CCOc1cc(/C=N/NC(=O)c2cc(-c3cccc(OC)c3)nc3ccccc23)ccc1O,-18,-2,1,76*,8,14,46,8,8
COc1ccc(NC(=O)CCc2nnc3ccc(N4CCN(c5cccc(OC)c5)CC4)nn23)cc1,-12,4,0,63*,9,23*,39,9,14
Cc1nn(-c2ccccc2)c(N2CCCC2)c1/C=N/n1cnc2scc(-c3ccccc3)c2c1=O,-9,0,0,54*,5,28*,39,3,2
COC(=O)c1cccc(NC(=O)c2ccc(S(=O)(=O)N(C)c3ccccc3OC)cc2)c1,·,·,·,70*,13,32*,41,7,5
Cc1cc(/C=C(\C#N)C(=O)NCc2cccs2)c(C)n1-c1ccccc1F,-18,-2,0,69*,2,17,61*,2,4
Cn1nc(C(=O)OCC(=O)Nc2ccc(Cl)cc2Cl)c2ccccc2c1=O,-5,2,1,-2,7,·,·,·,·
O=C(OCC(=O)N(CCc1ccccc1)Cc1ccccc1)c1ccccc1NCCO,-15,0,1,62*,5,29*,47,4,3
Cc1[nH]c2ccccc2c1CC(=O)Nc1ccc(Nc2cccnc2)c(Br)c1,·,·,·,14,1,·,·,·,·
O=C(Nc1ccc(S(=O)(=O)N2CCCC2)cc1)c1cccnc1Cl,-7,3,1,-18,2,·,·,·,·
OC(Cc1ccccc1Br)c1ncc(-c2ccc(Cl)cc2)[nH]1 (centres undefined),·,·,·,-9,2,·,·,·,·
CC(=O)c1ccc(N2CCN(C(=O)CCCn3c(=O)[nH]c4ccc(Br)cc4c3=O)CC2)cc1,-8,4,6,67*,8,37*,54*,11,6
CN(C)c1ccc(C(C(=O)NCc2ccccc2)N(Cc2ccco2)C(=O)c2snc(C(N)=O)c2N)cc1 (centres undefined),-15,2,5,71*,18,27*,58*,8,11
SMILES,OXTR potentiate,OXTR ag,V1aR counter,TAAR1 antag,TAAR1 agonist,TAAR1 nonsel count,TAAR1 antag conf,Ga16 nonsel ag,TAAR1 ag counter
COc1ccc(-n2nnnc2C(c2cccc3ccccc23)N2CCN(C/C=C/c3ccccc3)CC2)cc1 (centres undefined),·,·,·,-14,1,·,·,·,·
NC(=O)C1CCN(C(=O)c2cc(-c3ccc(Cl)s3)nc3ccccc23)CC1,-3,3,1,60*,12,32*,44,11,13
c1ccc(CCc2ccccc2-c2nc(-c3ccccn3)no2)cc1,-4,-2,0,51*,19,12,31,9,16
Nc1ncnc2nc(N3CCN(C(=O)c4ccccc4)CC3)[nH]c12,-9,1,0,102*,-6,6,4,4,4
O=c1c2ccccc2nc(COc2ccccc2)n1/N=C/c1ccc(O)cc1O,-15,0,2,79*,12,32*,61*,8,8
O=C(OCC#CCSc1nnc(-c2cccc3ccccc23)o1)c1cc2ccccc2o1,-4,3,1,6,9,·,·,·,·
CC(O)CNc1nc2sc3c(c2c(=O)n1CCc1ccccc1)CCCCC3 (centres undefined),-14,0,-1,30,4,·,·,·,·
CCCOC1CCCN(C(=O)c2cc(COc3ccc(-n4cncn4)cc3)on2)C1 (centres undefined),-22,4,6,-3,1,·,·,·,·
C=CCn1c(SCC(=O)Nc2c(C)n(C)n(-c3ccccc3)c2=O)nnc1-c1cccnc1,1,2,1,-32,3,·,·,·,·
CN1CCC(N(C)C(=O)c2cc(-c3ccccc3Cl)nc3ccccc23)CC1,7,1,0,6,0,·,·,·,·
CCOC(=O)c1c(NC(=O)c2ccc(S(=O)(=O)N3CCOCC3)cc2)sc2c1CC(C)(C)NC2(C)C,4,0,0,-14,0,·,·,·,·
O=C(COc1ccc(-c2ccccc2)cc1)N/N=C/c1cc(O)ccc1Br,-8,3,4,53*,-1,22*,28,1,0
